Assay results from ChEMBL document CHEMBL1141316, “Lyngbyastatins 5-7, potent elastase inhibitors from Floridian marine cyanobacteria, Lyngbya spp” (J Nat Prod, 2007).
Calls of active or inactive are those of the source. The rule behind the calls is not given here.

Experiments:
Sus scrofa = species: Sus scrofa; test: Inhibition of pig trypsin up to 30 uM
Summary of the method: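 Porcine pancreatic trypsin was run as the chymotrypsin assay: 50 mM Tris-HCl/100 mM NaCl/1 mM CaCl2, pH 7.8, with 10 min preincubation with sample in DMSO at 37 °C. Nα-benzoyl-DL-arginine-4-nitroanilide was the substrate. Absorbance at 405 nm was followed every 5 min for 30 min. Tests were done in triplicate, with PMSF as positive control.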

[1] = Inhibition of pig elastase; set-up: species or system Sus scrofa
Summary of the method: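 Porcine pancreatic elastase, 75 µg/mL stock in Tris-HCl pH 8.0. Enzyme was preincubated with test sample (5% DMSO final) at 30 °C for 20 min. Then N-succinyl-Ala-Ala-Ala-p-nitroanilide was added at 1.5 mM final (Km). Absorbance increase at 405 nm was read every 5 min for 30 min. Dilution series in DMSO ran from 1 mM to 100 pM, in triplicate, with PMSF as positive control.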

[2] = Inhibition of bovine alpha chymotrypsin; set-up: species or system Bos taurus
Summary of the method: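 Bovine pancreatic alpha-chymotrypsin, 1 mg/mL stock in 50 mM Tris-HCl/100 mM NaCl/1 mM CaCl2, pH 7.8. Enzyme was preincubated with test sample in DMSO at 37 °C for 10 min. Then N-succinyl-Gly-Gly-Phe-p-nitroanilide was added at 0.75 mM final (≈Km). Absorbance rise at 405 nm was read every 5 min for 30 min. Samples were log/2 dilutions from 1 mM to 100 pM stocks, in triplicate, with PMSF as positive control.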

Row | SMILES | Activity (Sus scrofa) | IC50 [1] | IC50 [2]
1 | C/C=C1\NC(=O)[C@@H](NC(=O)[C@H](CCC(N)=O)NC(=O)CCCCC)[C@@H](C)OC(=O)[C@H](C(C)C)NC(=O)[C@H](Cc2ccc(O)cc2)N(C)C(=O)[C@H](Cc2ccccc2)N2C(=O)[C@H](CC[C@H]2O)NC1=O [LYNGBYASTATIN 7] | inactive | – | –
2 | C/C=C1\NC(=O)[C@@H](NC(=O)[C@H](CCc2ccc(O)cc2)NC(=O)[C@H](C)NC(=O)[C@H](O)COS(=O)(=O)O)[C@@H](C)OC(=O)[C@H](C(C)C)NC(=O)[C@H](Cc2ccc(O)cc2)N(C)C(=O)[C@H](Cc2ccccc2)N2C(=O)[C@H](CC[C@H]2OC)NC1=O [LYNGBYASTATIN 6] | inactive | 3.3 nM | 2500 nM
3 | C/C=C1\NC(=O)[C@@H](NC(=O)[C@H](CCC(N)=O)NC(=O)CCC)[C@@H](C)OC(=O)[C@H](C(C)C)NC(=O)[C@H](Cc2ccc(O)cc2)N(C)C(=O)[C@H](Cc2ccccc2)N2C(=O)[C@H](CC[C@H]2O)NC1=O [SOMAMIDE B] | inactive | 9.5 nM | 4200 nM
4 | C/C=C1\NC(=O)[C@@H](NC(=O)[C@H](CCc2ccc(O)cc2)NC(=O)[C@H](C)NC(=O)[C@H](O)CO)[C@@H](C)OC(=O)[C@H](C(C)C)NC(=O)[C@H](Cc2ccc(O)cc2)N(C)C(=O)[C@H](Cc2ccccc2)N2C(=O)[C@H](CC[C@H]2O)NC1=O [LYNGBYASTATIN 5] | inactive | 3.2 nM | 2800 nM
